Measurements as given in ChEMBL document CHEMBL4038309, “Design and Synthesis of Chlorinated and Fluorinated 7-Azaindenoisoquinolines as Potent Cytotoxic Anticancer Agents That Inhibit Topoisomerase I” (J Med Chem, 2017).
The source made the active and inactive calls. The rule behind the calls is not given here.

Legend:
[1] = system: DU-145; assay: Antiproliferative activity against human DU145 cells assessed as growth inhibition; type: functional
Summary of the method: (§1)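 NCI-60 screen: single-dose pre-screen at 10 μM, then five concentrations from 0.01 to 100 μM. Values beyond the tested range are recorded as 0.01 or 100 μM.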

[2] = Toxicity in zebrafish embryo assessed as survival at 0.1 uM preincubated for 1 hr measured after 48 hrs (reference value: 84.4 +/- 8.5%); design: species or system Danio rerio; settings: zebrafish embryos
[3] = molecular target: T1, DNA topoisomerase 1 (Homo sapiens) (UniProt P11387); assay: Inhibition of recombinant Top1 (unknown origin) assessed as Top 1 mediated DNA cleavage using 3'-[32P]-labeled 117 bp DNA as substrate at 0.1 to 100 uM after 20 mins by PAGE analysis
T1 sequence (whole entry): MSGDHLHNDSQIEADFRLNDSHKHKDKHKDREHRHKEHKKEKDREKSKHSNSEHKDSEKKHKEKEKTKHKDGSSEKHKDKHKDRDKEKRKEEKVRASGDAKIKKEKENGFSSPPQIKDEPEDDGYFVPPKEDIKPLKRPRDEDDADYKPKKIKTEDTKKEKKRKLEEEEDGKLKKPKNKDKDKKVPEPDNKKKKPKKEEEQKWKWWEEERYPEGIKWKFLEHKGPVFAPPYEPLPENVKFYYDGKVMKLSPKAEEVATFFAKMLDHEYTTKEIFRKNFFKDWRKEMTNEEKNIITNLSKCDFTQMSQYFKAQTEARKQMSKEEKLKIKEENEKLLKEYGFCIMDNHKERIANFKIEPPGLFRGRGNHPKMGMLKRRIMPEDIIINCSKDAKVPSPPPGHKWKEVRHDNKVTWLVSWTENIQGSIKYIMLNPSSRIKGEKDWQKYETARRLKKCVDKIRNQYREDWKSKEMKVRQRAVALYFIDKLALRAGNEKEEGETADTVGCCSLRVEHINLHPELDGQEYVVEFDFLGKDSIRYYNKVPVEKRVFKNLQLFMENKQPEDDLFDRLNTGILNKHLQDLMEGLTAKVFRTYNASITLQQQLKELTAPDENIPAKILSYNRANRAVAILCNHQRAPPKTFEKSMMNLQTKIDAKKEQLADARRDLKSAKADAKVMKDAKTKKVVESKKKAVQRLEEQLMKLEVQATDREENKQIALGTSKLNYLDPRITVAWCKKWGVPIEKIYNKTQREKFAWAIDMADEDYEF
Summary of the method: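 About 2 nM 3'-[32P]-labeled DNA with recombinant Top1 in 10 mM Tris-HCl pH 7.5, 50 mM KCl, 5 mM MgCl2, 0.1 mM EDTA, 15 μg/mL BSA, 25 °C, 20 min. Compound at 0.1, 1, 10 and 100 μM. Stopped with 0.5% SDS and formamide dye, then run on 20% denaturing PAGE with phosphorimaging.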

[4] = Toxicity in zebrafish embryo assessed as survival at 0.01 uM preincubated for 1 hr measured after 96 hrs (reference value: 82.5 +/- 8.4%); design: species or system Danio rerio; settings: zebrafish embryos
[5] = system: OVCAR-3; assay: Antiproliferative activity against human OVCAR3 cells assessed as growth inhibition; type: functional; summary of the method: as §1
[6] = system: UACC-62; assay: Antiproliferative activity against human UACC62 cells assessed as growth inhibition; type: functional; summary of the method: as §1
[7] = Toxicity in zebrafish embryo assessed as survival at 0.01 uM preincubated for 1 hr measured after 120 hrs (reference value: 82.5 +/- 8.4%); design: species or system Danio rerio; settings: zebrafish embryos
[8] = Toxicity in zebrafish embryo assessed as survival at 0.1 uM preincubated for 1 hr measured after 72 hrs (reference value: 82.5 +/- 8.4%); design: species or system Danio rerio; settings: zebrafish embryos
[9] = Toxicity in zebrafish embryo assessed as survival at 0.1 uM preincubated for 1 hr measured after 24 hrs (reference value: 86.2 +/- 8.5%); design: species or system Danio rerio; settings: zebrafish embryos
[10] = Toxicity in zebrafish embryo assessed as survival at 0.01 uM preincubated for 1 hr measured after 24 hrs (reference value: 86.2 +/- 8.5%); design: species or system Danio rerio; settings: zebrafish embryos
[11] = Toxicity in zebrafish embryo assessed as survival at 0.1 uM preincubated for 1 hr measured after 96 hrs (reference value: 82.5 +/- 8.4%); design: species or system Danio rerio; settings: zebrafish embryos
[12] = Toxicity in zebrafish embryo assessed as survival at 0.1 uM preincubated for 1 hr measured after 120 hrs (reference value: 82.5 +/- 8.4%); design: species or system Danio rerio; settings: zebrafish embryos
[13] = system: HCT-116; assay: Antiproliferative activity against human HCT116 cells assessed as growth inhibition; type: functional; summary of the method: as §1
[14] = system: SF-539; assay: Antiproliferative activity against human SF539 cells assessed as growth inhibition; type: functional; summary of the method: as §1
[15] = Toxicity in zebrafish embryo assessed as survival at 1 uM preincubated for 1 hr measured after 72 hrs (reference value: 82.5 +/- 8.4%); design: species or system Danio rerio; settings: zebrafish embryos
[16] = Toxicity in zebrafish embryo assessed as survival at 1 uM preincubated for 1 hr measured after 24 hrs (reference value: 86.2 +/- 8.5%); design: species or system Danio rerio; settings: zebrafish embryos
[17] = system: SN12C; assay: Antiproliferative activity against human SN12C cells assessed as growth inhibition; type: functional; summary of the method: as §1
[18] = Toxicity in zebrafish embryo assessed as survival at 1 uM preincubated for 1 hr measured after 48 hrs (reference value: 84.4 +/- 8.5%); design: species or system Danio rerio; settings: zebrafish embryos
[19] = Toxicity in zebrafish embryo assessed as survival at 1 uM preincubated for 1 hr measured after 120 hrs (reference value: 82.5 +/- 8.4%); design: species or system Danio rerio; settings: zebrafish embryos
[20] = Toxicity in zebrafish embryo assessed as survival at 1 uM preincubated for 1 hr measured after 96 hrs (reference value: 82.5 +/- 8.4%); design: species or system Danio rerio; settings: zebrafish embryos
[21] = system: HOP-62; assay: Antiproliferative activity against human HOP62 cells assessed as growth inhibition; type: functional; summary of the method: as §1
[22] = Toxicity in zebrafish embryo assessed as survival at 10 uM preincubated for 1 hr measured after 24 to 120 hrs (reference value: 82.5 to 86.2%); design: species or system Danio rerio; settings: zebrafish embryos
[23] = system: MCF7; assay: Antiproliferative activity against human MCF7 cells assessed as growth inhibition; type: functional; summary of the method: as §1
[24] = Toxicity in zebrafish embryo assessed as survival at 0.01 uM preincubated for 1 hr measured after 48 hrs (reference value: 84.4 +/- 8.5%); design: species or system Danio rerio; settings: zebrafish embryos
[25] = Toxicity in zebrafish embryo assessed as survival at 0.01 uM preincubated for 1 hr measured after 72 hrs (reference value: 82.5 +/- 8.4%); design: species or system Danio rerio; settings: zebrafish embryos
[26] = system: PBMC; assay: Induction of DNA damage in human PBMC assessed as gamma-H2AX foci formation at 0.1 to 1 uM after 2 hrs by confocal microscopy; type: cell-based
[27] = system: CCRF-CEM; assay: Induction of DNA damage in human CCRF-CEM cells assessed as gamma-H2AX foci formation at 0.1 to 1 uM after 2 hrs by confocal microscopy; type: functional, cell-based

SMILES	GI50 [1] [nM]	Top1-mediated DNA cleavage activity (active/not active) [3]	GI50 [5] [nM]	GI50 [6] [nM]	GI50 [13] [nM]	GI50 [14] [nM]	GI50 [17] [nM]	GI50 [21] [nM]	GI50 [23] [nM]	also measured
COc1cnc2c(c1)C(=O)c1c-2n(CCCn2ccnc2)c(=O)c2cc(F)ccc12	< 10	Active	43	16	< 10	24	< 10	< 10	< 10	survival at 48 h, 0.1 µM [2]: 62.5%; survival at 96 h, 0.01 µM [4]: 87.5%; survival at 120 h, 0.01 µM [7]: 87.5%; survival at 72 h, 0.1 µM [8]: 45.6%; survival at 24 h, 0.1 µM [9]: 86.2%; survival at 24 h, 0.01 µM [10]: 87.5%; survival at 96 h, 0.1 µM [11]: 45.6%; survival at 120 h, 0.1 µM [12]: 45.6%; survival at 72 h, 1 µM [15]: 0%; survival at 24 h, 1 µM [16]: 28.8%; survival at 48 h, 1 µM [18]: 0%; survival at 120 h, 1 µM [19]: 0%; survival at 96 h, 1 µM [20]: 0%; survival at 10 µM [22]: 0%; survival at 48 h, 0.01 µM [24]: 87.5%; survival at 72 h, 0.01 µM [25]: 87.5%
COc1cnc2c(c1)C(=O)c1c-2n(CCCN2CCOCC2)c(=O)c2cc(F)ccc12	341	Active	250	235	115	228	320	187	44	–
COc1cnc2c(c1)C(=O)c1c-2n(CCCNC(C)C)c(=O)c2cc(Cl)ccc12	173	Active	1390	303	138	554	417	70	37	–
CCNCCCn1c2c(c3ccc(F)cc3c1=O)C(=O)c1cc(OC)cnc1-2	215	Active	282	341	136	320	151	149	42	–
COc1cnc2c(c1)C(=O)c1c-2n(CCCN2CCNCC2)c(=O)c2cc(Cl)ccc12	242	inactive	1430	1430	298	1330	489	200	89	–
CNCCCn1c2c(c3ccc(F)cc3c1=O)C(=O)c1cc(OC)cnc1-2	202	inactive	263	608	143	368	211	142	34	–
CC[C@@]1(O)C(=O)OCc2c1cc1n(c2=O)Cc2cc3ccccc3nc2-1 [CAMPTOTHECIN]	–	–	–	–	–	–	–	–	13	Activity [26]: Non-Toxic; Activity [27]: Active
COc1cnc2c(c1)C(=O)c1c-2n(CCCn2ccnc2)c(=O)c2cc([N+](=O)[O-])ccc12	–	Active	–	–	–	–	–	–	–	survival at 48 h, 0.1 µM [2]: 0%; survival at 96 h, 0.01 µM [4]: 45%; survival at 120 h, 0.01 µM [7]: 45%; survival at 72 h, 0.1 µM [8]: 0%; survival at 24 h, 0.1 µM [9]: 5.6%; survival at 24 h, 0.01 µM [10]: 62.5%; survival at 96 h, 0.1 µM [11]: 0%; survival at 120 h, 0.1 µM [12]: 0%; survival at 72 h, 1 µM [15]: 0%; survival at 24 h, 1 µM [16]: 0%; survival at 48 h, 1 µM [18]: 0%; survival at 120 h, 1 µM [19]: 0%; survival at 96 h, 1 µM [20]: 0%; survival at 10 µM [22]: 0%; survival at 48 h, 0.01 µM [24]: 55.6%; survival at 72 h, 0.01 µM [25]: 45%
COc1cnc2c(c1)C(=O)c1c-2n(CCCNC2=NCCS2)c(=O)c2cc(F)ccc12	144	Active	567	344	82	305	238	59	33	–
COc1cc2c3c(n(CCCNCCO)c(=O)c2cc1OC)-c1cc2c(cc1C3=O)OCO2 [LMP-744]	–	–	–	–	–	–	–	–	–	Activity [26]: Non-Toxic; Activity [27]: Active
COc1cnc2c(c1)C(=O)c1c-2n(CCCN2CCC(O)CC2)c(=O)c2cc(Cl)ccc12	270	Active	1420	190	98	430	–	94	42	Activity [26]: Non-Toxic; Activity [27]: Active
